Calls of active or inactive are those of the source. The calls are words filed in the database; no cut-off is given here.
Tests used:
[1] = molecular target: T1, Adenosine 5'-monophosphoramidase HINT1 (Homo sapiens, UniProt P49773); experiment: (§1) Prodrug activation in human GRANTA-519 cells assessed as Hint1 mediated 2-amino-7-(2-(4-chlorophenoxy)ethyl)-9-((2R,3R,4S,5R)-3,4-dihydroxy-5-(phosphonooxymethyl)tetrahydrofuran-2-yl)-6-oxo-6,9-dihydro-1H-purin-7-ium formation per 5 million cells at 150 uM after 12 hrs by LC-MS/MS analysis; assay type: cell-based
Procedure, shortened: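 Five million MCL cells in RPMI/10% FBS with penicillin, streptomycin and L-glutamine were exposed to compound (150 µM) for 12 h at 37 °C. Cells were washed in cold PBS, extracted in MeOH/NH4OAc (60:40) with 80 fmol internal standards, freeze-thawed three times, then filtered and dried. Residue was taken up in HEPES for LC-MS/MS, quantified against an internal-standard curve.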

[2] = (§2) Prodrug activation in human Mino cells assessed as 9-((2R,3R,4S,5R)-5-(((((2-(1H-Indol-3-yl)ethyl)amino)-(hydroxy)phosphoryl)oxy)methyl)-3,4-dihydroxytetrahydrofuran-2-yl)-2-amino-7-(2-(4-chlorophenoxy)ethyl)-6-oxo-6,9-dihydro-1H-purin-7-ium formation per 5 million cells at 150 uM after 12 hrs by LC-MS/MS analysis; assay type: cell-based
Procedure, shortened: (§3)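 Mantle cell lymphoma cells (five million) grown in RPMI with 10% FBS, penicillin/streptomycin and L-glutamine at 37 °C, 5% CO2, then exposed to 150 µM compound for 12 h at 37 °C. Washed with ice-cold PBS, pellet extracted in MeOH/NH4OAc (60:40) with 80 fmol internal standards, three liquid-N2 freeze–thaw cycles, filtered, dried, redissolved in 20 mM HEPES pH 7.2. Analysed by LC-MS/MS against a standard curve.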

Rattus norvegicus = experiment: Cmax in Sprague-Dawley rat assessed as 9-((2R,3R,4S,5R)-5-(((((2-(1H-Indol-3-yl)ethyl)amino)-(hydroxy)phosphoryl)oxy)methyl)-3,4-dihydroxytetrahydrofuran-2-yl)-2-amino-7-(2-(4-chlorophenoxy)ethyl)-6-oxo-6,9-dihydro-1H-purin-7-ium level at 25 mg/kg, po measured at 30 mins post dose by LC-MS/MS analysis; assay type: ADME, organism-based; set-up: dose 25 mg/kg, route oral; details: in vivo, 0.5 h
Procedure, shortened: (§4)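 Female Sprague-Dawley rats (250-274 g, n=3, catheterized femoral/jugular veins) dosed once p.o. by gavage (25 mg/kg) then, after a 3-day washout, i.v. (2.5 mg/kg). Formulation: 10 mg/mL in 0.5% aqueous CMC with 5% DMSO. Serial blood draws to 480 min into K2EDTA; plasma protein-precipitated with acetonitrile plus internal standards; LC-MS/MS (positive MRM); non-compartmental PK; %F from dose-normalized AUC per rat.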

Z-138 [3] = experiment: as §2, with “Z138” for “Mino”; assay type: cell-based; details: z-138, 12 h; procedure, shortened: as §3
[4] = molecular target: T1, Adenosine 5'-monophosphoramidase HINT1; experiment: as §1, with “hint1-mediated” for “Hint1 mediated”, “analysis relative to 9-((2R,3R,4S,5R)-5-(((((2-(1H-Indol-3-yl)ethyl)amino)-(hydroxy)phosphoryl)oxy)methyl)-3,4-dihydroxytetrahydrofuran-2-yl)-2-amino-7-(2-(4-chlorophenoxy)ethyl)-6-oxo-6,9-dihydro-1H-purin-7-ium” for “analysis”; assay type: cell-based; procedure, shortened: as §3
[5] = Volume of distribution in Sprague-Dawley rat at 2.5 mg/kg, iv by LC-MS/MS analysis; assay type: ADME, organism-based; details: in vivo
Procedure, shortened: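 Female Sprague-Dawley rats (n=3, 250-274 g) with catheters; compound in 0.5% aqueous CMC with 5% DMSO given as a single i.v. injection, 2.5 mg/kg. Blood drawn at 0–480 min into K2EDTA tubes. Plasma precipitated with acetonitrile containing internal standards, then LC-MS/MS in positive MRM mode. Parameters from non-compartmental analysis.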

[6] = molecular target: T1, Adenosine 5'-monophosphoramidase HINT1; experiment: (§5) Prodrug activation in human Z138 cells assessed as Hint1 mediated 2-amino-7-(2-(4-chlorophenoxy)ethyl)-9-((2R,3R,4S,5R)-3,4-dihydroxy-5-(phosphonooxymethyl)tetrahydrofuran-2-yl)-6-oxo-6,9-dihydro-1H-purin-7-ium formation per 5 million cells at 150 uM after 12 hrs by LC-MS/MS analysis; assay type: cell-based; procedure, shortened: as §3
[7] = Antiproliferative activity against human Mino cells after 48 hrs by Annexin V/propidium iodide based flow cytometric analysis; assay type: functional, cell-based
Procedure, shortened: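 MCL lines treated 48 h with compound re-added daily (alone or with co-drug; ibrutinib 25 µM), then survival assessed by Annexin V/PI flow cytometry.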

Z-138 [8] = experiment: Antiproliferative activity against human Z138 cells at 200 uM preincubated for 48 hrs followed by thymidine addition measure after 16 hrs by Thymidine incorporation assay; assay type: functional
Procedure, shortened: (§6)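 MCL lines treated 48 h with compound re-added daily, alone or with co-drug (ibrutinib 25 µM where used), then thymidine added for a further 16 h; proliferation read as thymidine incorporation.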

[9] = molecular target: Eukaryotic translation initiation factor 4E (Homo sapiens) (UniProt P06730); experiment: Inhibition of eIF4E in human Mino cells assessed as potentiation of dexamethasone induced antiproliferation at 100 uM preincubated for 48 hrs followed by thymidine addition measure after 16 hrs by Thymidine incorporation assay; assay type: cell-based; procedure, shortened: as §6
Granta-519 [10] = experiment: Antiproliferative activity against human GRANTA-519 cells at 200 uM preincubated for 48 hrs followed by thymidine addition measure after 16 hrs by Thymidine incorporation assay; assay type: functional; procedure, shortened: as §6
Granta-519 [11] = experiment: Antiproliferative activity against human GRANTA-519 cells preincubated for 48 hrs followed by thymidine addition measure after 16 hrs by Thymidine incorporation assay; assay type: functional, cell-based; procedure, shortened: as §6
[12] = molecular target: Eukaryotic translation initiation factor 4E-binding protein 1 (Homo sapiens) (UniProt Q13541); experiment: Inhibition of 4EBP1 phosphorylation at Thr 37/46 residues in human Mino cells at 100 uM after 48 hrs by Western blot analysis; assay type: cell-based
Procedure, shortened: (§7)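 MCL lines treated 48 h with compound; protein quantified and Western blotted with eIF4E, eIF4G, actin, c-Myc and Bcl-2 antibodies.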

[13] = molecular target: T1, Adenosine 5'-monophosphoramidase HINT1; experiment: as §5, with “hint1-mediated” for “Hint1 mediated”, “analysis relative to 9-((2R,3R,4S,5R)-5-(((((2-(1H-Indol-3-yl)ethyl)amino)-(hydroxy)phosphoryl)oxy)methyl)-3,4-dihydroxytetrahydrofuran-2-yl)-2-amino-7-(2-(4-chlorophenoxy)ethyl)-6-oxo-6,9-dihydro-1H-purin-7-ium” for “analysis”; assay type: cell-based; procedure, shortened: as §3
[14] = molecular target: Eukaryotic translation initiation factor 4E (Homo sapiens) (UniProt P06730); experiment: Inhibition of eIF4E in human GRANTA-519 cells assessed as increase in p27 protein expression after 48 hrs by Western blot method; assay type: cell-based; procedure, shortened: as §7
[15] = molecular target: Eukaryotic translation initiation factor 4E (Homo sapiens) (UniProt P06730); experiment: Inhibition of eIF4E in human Mino cells assessed as down regulation of c-Myc protein expression at 100 uM after 48 hrs by Western blot analysis; assay type: cell-based; procedure, shortened: as §7
[16] = molecular target: Eukaryotic translation initiation factor 4E (Homo sapiens) (UniProt P06730); experiment: Inhibition of eIF4E in human GRANTA-519 cells assessed as down regulation of c-Myc protein expression after 48 hrs by Western blot method; assay type: cell-based; procedure, shortened: as §7
[17] = molecular target: Eukaryotic translation initiation factor 4E (Homo sapiens) (UniProt P06730); experiment: Inhibition of eIF4E in human GRANTA-519 cells assessed as disruption of interaction between protein and mRNA 5'-cap at 10 to 100 uM by m7GTP pull-down assay; assay type: cell-based
Procedure, shortened: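 Eight to ten million treated MCL cells washed in cold PBS, lysed in cap binding buffer, and eIF4E binding captured on m7GTP-Sepharose beads (pull-down).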

[18] = AUC (0 to 8 hrs) in Sprague-Dawley rat plasma at 25 mg/kg, po by LC-MS/MS analysis; assay type: ADME, organism-based; set-up: time < 8 hr, dose 25 mg/kg, route oral; procedure, shortened: as §4
[19] = Half life in Sprague-Dawley rat at 2.5 mg/kg, iv by LC-MS/MS analysis; assay type: ADME, organism-based; details: in vivo; procedure, shortened: as §4

Chain of Eukaryotic translation initiation factor 4E (Homo sapiens) (P06730 whole entry): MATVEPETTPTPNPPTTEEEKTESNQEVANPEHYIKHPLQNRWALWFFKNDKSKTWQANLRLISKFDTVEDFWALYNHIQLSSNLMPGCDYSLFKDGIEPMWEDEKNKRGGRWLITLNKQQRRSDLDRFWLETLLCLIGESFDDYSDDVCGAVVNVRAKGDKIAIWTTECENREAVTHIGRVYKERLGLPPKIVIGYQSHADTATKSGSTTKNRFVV
T1 sequence (P49773 whole entry): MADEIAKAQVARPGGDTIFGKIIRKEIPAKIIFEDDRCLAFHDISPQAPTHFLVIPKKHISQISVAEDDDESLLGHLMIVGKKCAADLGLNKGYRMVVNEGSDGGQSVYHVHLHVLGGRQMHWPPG
Chain of Eukaryotic translation initiation factor 4E-binding protein 1 (Homo sapiens) (Q13541 whole entry): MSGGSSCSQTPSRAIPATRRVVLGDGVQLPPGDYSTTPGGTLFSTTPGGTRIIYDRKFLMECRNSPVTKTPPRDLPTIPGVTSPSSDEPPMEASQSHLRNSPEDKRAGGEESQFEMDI

CSCCOP(=O)(NCCc1c[nH]c2ccccc12)OC[C@H]1O[C@@H](n2c[n+](CCOc3ccc(Cl)cc3)c3c(=O)[nH]c(N)nc32)[C@H](O)[C@@H]1O (stereo partly specified)
Drug metabolism [1]: 10.3 pmol
Drug metabolism [2]: 64.6 pmol
Cmax (Rattus norvegicus): 6 ng/mL
Drug metabolism (Z-138 [3]): 37.3 pmol
fold change (FC) [4]: 1.9
Vd [5]: 205 L/kg
Drug metabolism [6]: 272 pmol
IC50 [7]: > 200 µM
Activity (Z-138 [8]): 100%
inhibition [9]: Active
Activity (Granta-519 [10]): 100%
Activity (Granta-519 [11]): Dose-dependent effect
IC50 (Granta-519 [11]): 50 µM
inhibition [12]: inactive
fold change (FC) [13]: 520
inhibition [14]: Dose-dependent effect
inhibition [15]: Active
inhibition [16]: Dose-dependent effect
inhibition [17]: Active
AUC(0-t) at 8 h [18]: 28.3 ng·h/mL
half-life [19]: 1.32 h

From ChEMBL document CHEMBL4028857, “Anchimerically Activated ProTides as Inhibitors of Cap-Dependent Translation and Inducers of Chemosensitization in Mantle Cell Lymphoma” (J Med Chem, 2017)
